Results pooled from the literature.
Compare with care: the assays were run in different laboratories.
Target: LIM domain kinase 2 (LIMK2, Homo sapiens, UniProt P53671)

COc1cnc(Nc2cccc(S(N)(=O)=O)c2)nc1N1CCN(c2ccccc2)C(=O)C1 — remaining binding (binding, competition with immobilised ligand; 1 µM): 100%
O=C(Nc1ccc(Oc2ccc(F)cc2)cc1)N1CCc2ncccc2[C@H]1c1ccc(F)cc1 — remaining binding (cell-free assay, competition with immobilised ligand; 1 µM): 93%
O=C(c1ccc(Nc2ncc(Cl)c(-c3ccc(Cl)s3)n2)cc1)N1CCC(N2CCCC2)CC1 — remaining binding (binding, competition with immobilised ligand; 1 µM): 38%
N[C@@H]1CCN(c2nccc(-c3cnn4ncccc34)n2)C1 — remaining binding (binding; 1 µM): 100%
CC1=C(C#N)[C@@H](c2ccc3[nH]nc(C)c3c2)C(C#N)=C(c2ccc(Cl)cc2)N1 — remaining binding (cell-free assay, competition with immobilised ligand; 1 µM): 91.1%
O=C(NCCCN1CCOCC1)c1ccc(Nc2ncc(Cl)c(-c3ccc(Cl)s3)n2)cc1 — remaining binding (binding, competition with immobilised ligand; 1 µM): 83%
CN(c1nccc(-c2cnn3ncccc23)n1)C1CC1 — remaining binding (binding; 1 µM): 100%
CCC(=O)N[C@H]1CC[C@@H](C(=O)N(C)c2ccc(-c3nc4ccccc4o3)cc2)C1 — remaining binding (cell-free assay, competition with immobilised ligand; 1 µM): 100%
C[C@@H]1CCN(c2nccc(-c3cnn4ncccc34)n2)C1 — remaining binding (binding; 1 µM): 87%
COc1cc(-c2cn(C3CCc4c(F)cccc4N(CC(F)(F)F)C3=O)nn2)ccc1-n1cnc(C)c1 (stereo not shown) — remaining binding (cell-free assay, competition with immobilised ligand; 1 µM): 100%
Nc1ncc2c(n1)-c1c([nH]c3ccc(C#CC4CC4)cc13)CCCC2 — remaining binding (binding, competition with immobilised ligand; 1 µM): 91%
COc1cnc(Nc2cccc(S(N)(=O)=O)c2)nc1N1CCN(c2ccccc2)CC1 — remaining binding (binding, competition with immobilised ligand; 1 µM): 96%
COc1ccnn2ncc(-c3ccnc(N(C)C)n3)c12 — remaining binding (binding; 1 µM): 82%
O=C(Nc1c[nH]nc1C(=O)NC1CCNCC1)c1cc(F)cc(F)c1 — remaining binding (binding, competition with immobilised ligand; 1 µM): 97%
F[C@@H]1CCN(c2nccc(-c3cnn4ncccc34)n2)C1 — remaining binding (binding; 1 µM): 85%
CNCc1ccccc1-c1csc([C@@H](C)Nc2nc(C)nc3cc(OC)c(OC)cc23)c1 — remaining binding (cell-free assay, competition with immobilised ligand; 1 µM): 96%
C=CC(=O)N1CCC(C(=O)NCC(=O)N2CCN(c3nc(-c4cnc(N)nc4C(F)F)nc(N4CCOCC4)n3)CC2)CC1 — remaining binding (binding, competition with immobilised ligand; 1 µM): 97%
CN(C)c1ncnc(-c2ccc3nc(Nc4cc(CN5CCN(C(=O)CC(F)(F)F)CC5)ccn4)[nH]c3c2)c1Cl — remaining binding (cell-free assay, competition with immobilised ligand; 1 µM): 100%
CN(CCCC(F)(F)F)c1nccc(-c2cnn3ncccc23)n1 — remaining binding (binding; 1 µM): 95%
O=C(c1ccc(Nc2ncc(Cl)c(-c3cc4ccccc4s3)n2)cc1)N1CCC(N2CCCC2)CC1 — remaining binding (binding, competition with immobilised ligand; 1 µM): 30%
COc1ncc2cc3ccccc3nc2c1C#N — remaining binding (cell-free assay, competition with immobilised ligand; 5 µM): 91%
C[C@@H](c1ccc(-n2cnc3c(N)ncnc32)cc1)N1CCc2nn(C)c(Cc3ccccc3)c2C1=O — remaining binding (binding, competition with immobilised ligand; 0.1 µM): 25%
